# Measured values gathered from unrelated publications.
# Compare with care: the assays were run in different laboratories.
# Sample: plasma
Structure (SMILES),species,route,dose,setting,Tmax
NS(=O)(=O)OC[C@@H]1C[C@@H](n2ccc3c(N[C@H]4CCc5ccccc54)ncnc32)C[C@@H]1O,human,intravenous,20 mg/m²,patients,1.03 h
Cl.[2H]C([2H])([2H])CC(=O)c1cnc(NC(=O)C2CC2)cc1Nc1cccc(-c2ncn(C([2H])([2H])[2H])n2)c1OC,human,oral,20 mg,"multiple doses, once daily, fasted",2.1 h
CN1CC[C@@H](c2c(O)cc(O)c3c(=O)cc(-c4ccc(C(F)(F)F)cc4Cl)oc23)[C@@H]1CO,human,oral,50 mg,patients,4.1 h
CNC(=O)n1ccc2cc(Oc3ccnc(NC(=O)c4ccc(C5CCN(CCO)CC5)cc4)c3)c(OCCOC)cc21,human,oral,35 mg,"single dose, fasted, healthy volunteers",3 h
Cc1ccc(C(=O)Nc2ccc(CN3CCN(C)CC3)c(C(F)(F)F)c2)cc1C#Cc1cnc2[nH]ncc2c1,human,oral,40 mg,healthy volunteers,8 h
NC(=S)NN=Cc1ncccc1N,human,oral,100 mg,,0.9 h
CC(C)n1c(Nc2cccnc2)nc2cnc(Nc3ccc(N4CCN(C)CC4)cc3)nc21,male human,oral,100 mg,"single dose, healthy volunteers",1.5 h
Cn1cc(Nc2nc(N)nc(-c3cccc(-n4ccc5cc(C6CC6)cc(F)c5c4=O)c3CO)n2)cn1,human,oral,300 mg,"single dose, fasted, healthy volunteers",2 h
COc1ccc([C@@H](O)c2cc(-c3ncnc4cc(N5CCOCC5)ccc34)c(F)cc2Cl)nn1,human,oral,250 mg,"single dose, patients",1.03 h
